Experimental data taken from PubChem BioAssay.
Activity calls are given as the source filed them.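 How the source made its calls, unless noted: active means viability at or below 30% in both replicate assays; inconclusive means viability at or below 30% in just one of the two assays; inactive means the rest.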

Columns and labels:
[1] = Her2 expression decrease, cell viability multiplex – SKBR3 breast tumor cells, AlphaScreen, ATP viability, primary screen (AID 461;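 active means Her2 level under about 52% in both replicate screens, with viability over 70% of control, limit read from the data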;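 on Her2 level: lower value means less Her2 protein in the cells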;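 on viability: percent of carrier control wells set as 100% viability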); settings: SKBR3 Her2 protein level, 18-24 h, measured here: SKBR3 viability, ATP luminescence, at 10 µM
[2] = biological target: Receptor tyrosine-protein kinase erbB-2 (Homo sapiens) (UniProt P04626); experiment: as above; settings: 18-24 h, at 10 µM, stronger effect = lower value
Receptor tyrosine-protein kinase erbB-2 (Homo sapiens), sequence (P04626 whole entry, looked up): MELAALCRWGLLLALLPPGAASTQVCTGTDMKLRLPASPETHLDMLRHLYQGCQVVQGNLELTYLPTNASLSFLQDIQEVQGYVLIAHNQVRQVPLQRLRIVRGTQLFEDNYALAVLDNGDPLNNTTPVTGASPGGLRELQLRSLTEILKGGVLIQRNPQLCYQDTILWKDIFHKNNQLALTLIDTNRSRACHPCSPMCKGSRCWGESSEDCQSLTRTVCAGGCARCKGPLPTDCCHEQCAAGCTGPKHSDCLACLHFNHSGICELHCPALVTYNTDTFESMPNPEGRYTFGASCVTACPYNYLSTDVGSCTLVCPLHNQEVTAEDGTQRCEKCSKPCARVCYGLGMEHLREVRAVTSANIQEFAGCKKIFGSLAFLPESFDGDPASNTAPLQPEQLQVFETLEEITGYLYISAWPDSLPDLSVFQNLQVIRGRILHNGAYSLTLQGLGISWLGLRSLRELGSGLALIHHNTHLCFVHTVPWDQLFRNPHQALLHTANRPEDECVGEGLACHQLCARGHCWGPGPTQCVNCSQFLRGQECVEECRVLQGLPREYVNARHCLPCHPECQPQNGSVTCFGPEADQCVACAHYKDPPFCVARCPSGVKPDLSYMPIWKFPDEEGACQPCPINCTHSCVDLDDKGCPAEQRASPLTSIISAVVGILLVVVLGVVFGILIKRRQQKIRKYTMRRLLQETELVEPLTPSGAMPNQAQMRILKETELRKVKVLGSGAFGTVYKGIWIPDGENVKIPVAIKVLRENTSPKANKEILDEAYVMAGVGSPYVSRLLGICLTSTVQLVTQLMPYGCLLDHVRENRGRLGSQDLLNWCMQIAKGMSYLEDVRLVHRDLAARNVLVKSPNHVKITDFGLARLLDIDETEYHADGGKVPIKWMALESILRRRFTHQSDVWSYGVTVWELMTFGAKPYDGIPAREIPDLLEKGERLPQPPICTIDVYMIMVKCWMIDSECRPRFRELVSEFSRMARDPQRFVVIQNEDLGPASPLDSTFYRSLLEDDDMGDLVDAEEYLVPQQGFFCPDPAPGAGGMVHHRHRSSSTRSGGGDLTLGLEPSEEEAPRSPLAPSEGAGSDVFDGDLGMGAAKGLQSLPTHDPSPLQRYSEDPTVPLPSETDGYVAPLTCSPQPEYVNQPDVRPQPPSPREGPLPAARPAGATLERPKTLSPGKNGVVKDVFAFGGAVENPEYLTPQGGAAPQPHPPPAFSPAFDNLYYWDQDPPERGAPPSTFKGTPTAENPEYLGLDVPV

[3] = reduced viability of SK-BR-3 breast cancer cells – cell-based, 24 h, human, pilot screen (AID 572;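 active means viability at or below 10% of carrier control in both of two separate runs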;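 further: compound exposure lasted between 18 and 24 h rather than exactly 24 h; 100% = carrier-treated control wells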); settings: SK-BR-3 viability, CellTiter-Glo luminescence, at 10 µM, stronger effect = lower value
[4] = HUVEC growth inhibition – cell-based, human, primary screen (AID 575); settings: HUVEC proliferation, CellTiter-Glo luminescence, 72 h; at 10 µM; stronger effect = lower value;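 further: 100% = median of untreated cell wells with 0.1% DMSO on each plate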
Method in brief: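 Test system – primary HUVEC, no more than 12 passages · Dosing – one dose, 10 µM final, 0.1% DMSO · Times – 72 h treatment at 37 °C · Measured by – ATP-based CellTiter-Glo luminescent read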

[5] = H69AR cell proliferation blockers – human, duplicate replicates, primary screen (AID 580;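 active means viability at or under a set limit in both replicates, limit being median viability minus 3 SD, cut at about 48% in these data, passing the limit was not always enough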;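 further: 100% = mean luminescence of untreated wells and 0% = no signal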); settings: H69AR lung tumor cells viability, ATP luminescence, 72 h; at 10 µM; stronger effect = lower value
[6] = MRP1 drug-resistance reversers in H69AR cells – cell-based, doxorubicin co-treatment, pilot screen (AID 601;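 active means viability loss from added drug above about 55%, and viability with drug at most 40%, in both replicates, limit read from the data, passing the limit was not always enough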); settings: CellTiter-Glo, 72 h, at 10 µM; for differential viability (reversal): stronger effect = higher value
[7] = yeast transport mutant growth inhibition pilot in 384-well plates, post-Golgi transport modulator project (AID 636; in the data active means inhibition above about 31%); settings: absorbance 615 nm, about 18 h, stronger effect = higher value
[8] = growth suppression of yeast trafficking mutant, preliminary HTS, modulators of trafficking downstream of Golgi apparatus project, 1536-format plate, OD 615 nm (AID 637; in the data active means inhibition above about 30%); settings: yeast transport mutant growth, absorbance 615 nm, 18 h; stronger effect = higher value
[9] = H69AR cells + 2 uM doxorubicin, measured here: viability with 2 uM doxorubicin, stronger effect = lower value
[10] = H69AR cells, compound alone cytotoxicity

| SMILES | viability [1] [%] | Her2 level [2] | viability [3] | viability [4] | viability [5] | differential viability (reversal) ([6]; H69AR cells + 2 uM doxorubicin) | viability [6, 9] [%] | viability [6, 10] [%] | inhibition [7] | inhibition [8] |
| --- | --- | --- | --- | --- | --- | --- | --- | --- | --- | --- |
| O=C(c1ccc(-c2ccccc2)cc1)N1CCN(c2ncccn2)CC1 | 91 | 96.5% (inactive) | 91% (inactive) | 94.6% (inactive) | 103% (inactive) | 12.7% (inactive) | 90.5 | 103 | -9.32% (inactive) | 6.39% (inactive) |
| CC(=O)Nc1ccc(S(=O)(=O)N2CCN=C2C)cc1 | 92.5 | 95% (inactive) | 92.5% (inactive) | 109% (inactive) | 99.4% (inactive) | 2.62% (inactive) | 96.8 | 99.4 | -6.27% (inactive) | -5.08% (inactive) |
| O=C(c1ccc(Cl)c(Cl)c1)N1CCOCC1 | 102 | 103% (inactive) | 102% (inactive) | 91.7% (inactive) | 92.3% (inactive) | -5.39% (inactive) | 97.7 | 92.3 | -0.66% (inactive) | -10.8% (inactive) |
| COc1cccc(NC(=O)CN2CCN(c3ccccc3F)CC2)c1 | 90 | 88.5% (inactive) | 90% (inactive) | 107% (inactive) | 94.9% (inactive) | 1.8% (inactive) | 93.1 | 94.9 | -4.4% (inactive) | 35.6% (active) |
| Cn1c(=O)c2c(nc(SCCCC#N)n2Cc2ccccc2F)n(C)c1=O | 79.5 | 84.5% (inactive) | 79.5% (inactive) | 95.8% (inactive) | 71.2% (inactive) | -4.56% (inactive) | 75.8 | 71.2 | -3.47% (inactive) | -3.67% (inactive) |
| COc1ccc(-c2noc(CSc3nc(N)c(-c4ccccc4)c(=O)[nH]3)n2)cc1OC | 106 | 94.5% (inactive) | 106% (inactive) | 94.6% (inactive) | 84.7% (inactive) | -0.7% (inactive) | 85.4 | 84.7 | -4.13% (inactive) | -3.97% (inactive) |
| COc1ccc(NC(=O)C(C)NS(=O)(=O)c2ccc(NC(C)=O)cc2)cc1Cl (stereo not given) | 124 | 97% (inactive) | 124% (inactive) | 103% (inactive) | 95% (inactive) | 7.65% (inactive) | 87.4 | 95 | -6% (inactive) | -1.75% (inactive) |
| Cc1ccc(OC(=O)CCc2c(C)nc3ncnn3c2C)cc1 | 102 | 96.5% (inactive) | 102% (inactive) | 95.9% (inactive) | 87.1% (inactive) | 5.46% (inactive) | 81.7 | 87.1 | 3.29% (inactive) | -9.09% (inactive) |
| Nc1nnn(Cc2ccccc2)n1 | 93.5 | 92% (inactive) | 93.5% (inactive) | 100% (inactive) | 119% (inactive) | 22.1% (inactive) | 97.3 | 119 | -5.21% (inactive) | -6.98% (inactive) |
| Cc1ccc(/C(O)=C2/C(=O)C(=O)N(Cc3ccco3)C2c2cccs2)cc1 (stereo not given) | 103 | 114% (inactive) | 103% (inactive) | 101% (inactive) | 67.6% (inactive) | -13.1% (inactive) | 80.7 | 67.6 | -5.21% (inactive) | -7.78% (inactive) |
| CCOC(=O)c1sc(N)c(C(=O)OCC)c1COC(=O)C1CC(=O)N(Cc2ccco2)C1 (stereo not given) | 91.5 | 113% (inactive) | 91.5% (inactive) | 80.7% (inactive) | 72.4% (inactive) | 22.6% (inactive) | 49.8 | 72.4 | -7.6% (inactive) | -8.71% (inactive) |
| CCOC(=O)C(C)(C)Sc1nc2c(cnn2-c2ccc(C)cc2)c(=O)[nH]1 | 99 | 100% (inactive) | 99% (inactive) | 90.4% (inactive) | 79.9% (inactive) | -16.5% (inactive) | 96.3 | 79.9 | -1.95% (inactive) | -0.79% (inactive) |
| CCN(Cc1nc2ccccc2c(=O)[nH]1)Cc1nc2cc(OC)c(OC)cc2c(=O)[nH]1 | 88.5 | 114% (inactive) | 88.5% (inactive) | 99.5% (inactive) | 89.8% (inactive) | -2.33% (inactive) | 92.1 | 89.8 | 0.54% (inactive) | 9.83% (inactive) |
| CCCCc1nc(NCCNC(=O)c2ccco2)c(C#N)c2c1CSC(C)(C)C2 | 84.5 | 100% (inactive) | 84.5% (inactive) | 78.7% (inactive) | 86.7% (inactive) | 15.8% (inactive) | 70.9 | 86.7 | -5.2% (inactive) | -7.38% (inactive) |
| O=C(NCc1cccnc1)c1ccccc1Br | 110 | 98.5% (inactive) | 110% (inactive) | 115% (inactive) | 95.1% (inactive) | 0.945% (inactive) | 94.2 | 95.1 | -5.87% (inactive) | -2.42% (inactive) |
